Where a SMILES comes first, the peptide text is derived from it.

The nature of data set [1]: Circular dichroism, percentage helicity. Type of data set: physicochemical. The following applies: Percentage helicity derived using circular dichroism, peptide free in solution. In outline:
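Peptides were N-terminally acetylated and C-terminally amidated, and HPLC-purified to >90% purity. Stapled variants carried an (i, i + 3) hydrocarbon linkage. Percentage helicity was derived from circular dichroism spectra.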

Data set [2] addresses T1, Full-length human eIF4E (human, UniProt P06730 1-217). Briefly: fluorescence polarisation.
Data set [3] deals with T1, Full-length human eIF4E. Nature of the data set: fluorescence polarisation. This is another data set of the same source.
Data set [4] has as its target T1, Full-length human eIF4E. Nature of the data set: SPR.

T1 sequence (P06730 whole entry): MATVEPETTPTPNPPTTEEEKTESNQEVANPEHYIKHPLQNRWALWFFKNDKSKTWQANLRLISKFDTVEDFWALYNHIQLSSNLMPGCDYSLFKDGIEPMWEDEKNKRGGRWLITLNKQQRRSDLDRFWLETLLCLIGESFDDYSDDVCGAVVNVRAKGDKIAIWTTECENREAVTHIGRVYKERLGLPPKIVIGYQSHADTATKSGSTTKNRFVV

In data set [1], `CC(=O)N[C@@H](CCCCN)C(=O)N[C@@H](CCCCN)C(=O)N[C@@H](CCCNC(=N)N)C(=O)N[C@@H](Cc1ccc(O)cc1)C(=O)N[C@@H](CO)C(=O)N[C@@H](CCCNC(=N)N)C(=O)N[C@@H](CCC(=O)O)C(=O)N[C@@H](Cc1ccccc1)C(=O)N[C@@H](CC(C)C)C(=O)N[C@@H](CC(C)C)C(=O)NCC(=O)N[C@@H](Cc1ccccc1)C(N)=O` [eIF4G^D5S] (Ac-KKRYSREFLLGF-NH2) yielded a Helicity of 0%.
On to Ac-KKRYSRDFLLALQK(FAM)-NH2 [FAM labeled tracer peptide (KKRYSRDFLLALQK-(FAM))], for which the binding result with Full-length human eIF4E [2] is reported as “binds”.
As for Ac-KKRYSREFLLGF-NH2 [eIF4G^D5S peptide], the Kd in the data set with Full-length human eIF4E [3] was found to be 0.195 ± 0.0121 µM; in the data set with Full-length human eIF4E [4] it was 0.0999 ± 0.0062 µM.

(Values after publication PMC6506440 (Scientific Reports, 2013).)
